The source of these data is ChEMBL document CHEMBL1806428, “Design and synthesis of spiro derivatives of parthenin as novel anti-cancer agents” (Eur J Med Chem, 2011).

The source made the active and inactive calls. The rule behind the calls is not given here.

The test system of data set [1] is SW-620. The experiment in a line: Cytotoxicity against human SW620 cells assessed as cell growth after 48 hrs by sulforhodamine B assay. As to conditions: Homo sapiens, SW-620, 48 h. Type of data set: functional, cell-based. In a few lines:
(§1)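 Log-phase cells seeded at 10^4/well and allowed to attach for 24 h at 37 °C, 5% CO2. Exposed for 48 h to 0.1–100 (1:10 serial dilutions), four replicate wells per condition. Fixed with cold 50% TCA for 1 h at 4 °C, stained with sulforhodamine B, dye dissolved in Tris, OD read at 540 nm. Blank-subtracted growth expressed relative to untreated cells (100%); IC50 reported.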
For orientation: In SRB staining, fixed cells bind dye roughly in proportion to their protein.

A further data set concerns DU-145. The experiment in a line: Cytotoxicity against human DU145 cells assessed as cell growth after 48 hrs by sulforhodamine B assay. The class given is functional, cell-based. As to conditions: Homo sapiens, DU-145, 48 h. The procedure, abridged:
as §1

In another data set the test system is PC-3. The data set is described as follows: Cytotoxicity against human PC3 cells assessed as cell growth after 48 hrs by sulforhodamine B assay. The class given is functional, cell-based. As to conditions: Homo sapiens, PC-3, 48 h. In a few lines:
as §1

Data set [2] in a line: Partition coefficient, log P of the compound. Type of data set: physicochemical. As to conditions: octanol/water.
Data set [3] deals with SW-620. The data set is described as follows: Induction of apoptosis in human SW620 cells assessed as DNA fragmentation at 5 uM after 6 hrs by gel electrophoresis. The class given is functional, cell-based.
The test system of data set [4] is SW-620. The experiment in a line: Cell cycle arrest in human SW620 cells assessed as increase in sub-G1 DNA content at 5 uM after 24 hrs using propidium iodide staining by flow cytometry (reference value: 3.45%). The class given is functional.

`C[C@H]1CC[C@@H]2[C@@H](OC(=O)[C@]23CC(c2ccccc2F)=NO3)[C@]2(C)C(=O)C=C[C@@]12O`: the IC50 with SW-620 [1] stood at 11 µM; in the data set with DU-145, 24 µM; in the data set on PC-3, 8.2 µM. Also, the log partition coefficient (logP) in data set [2] is 1.57.
In the case of `C[C@H]1CC[C@@H]2[C@@H](OC(=O)[C@]23CC(c2ccccc2)=NO3)[C@]2(C)C(=O)C=C[C@@]12O`, the IC50 was 45.4 µM in the data set on SW-620 [1], 39.8 µM with DU-145 and 46 µM in the data set with PC-3. For the same compound, the lipophilicity (logP) in data set [2] amounted to 1.41.
As for `COC(=O)c1cccc(N2C[C@]23C(=O)O[C@@H]2[C@H]3CC[C@H](C)[C@]3(O)C=CC(=O)[C@@]23C)c1`, the half-inhibitory concentration (IC50) in the data set on SW-620 [1] was 30 µM; in the data set on DU-145 it was 18.5 µM; in the data set on PC-3 it was 10.1 µM. Moreover, the logP in data set [2] was 1.52.
As to `Cc1cccc(N2C[C@]23C(=O)O[C@@H]2[C@H]3CC[C@H](C)[C@]3(O)C=CC(=O)[C@@]23C)c1`, the values for the IC50 with SW-620 [1], in the data set on DU-145 and in the data set with PC-3 were 15 µM, 62.5 µM and 61.5 µM, respectively. Also, the logP in data set [2] came out at 1.83.
Taken in the same sequence, the figures for `C[C@H]1CC[C@@H]2[C@@H](OC(=O)[C@]23CC(c2ccc(C#N)cc2)=NO3)[C@]2(C)C(=O)C=C[C@@]12O` were 53 µM, 26 µM, 32 µM and 1.17.
Consider `C[C@H]1CC[C@@H]2[C@@H](OC(=O)[C@]23CC(c2ccccc2Cl)=NO3)[C@]2(C)C(=O)C=C[C@@]12O`, for which the figures for the IC50 with SW-620 [1], with DU-145 and in the data set with PC-3 were 9 µM, 19 µM and 12 µM, respectively. The same compound came in with a log partition coefficient (logP) in data set [2] of 2.09.
Taken in the same sequence, the figures for `C[C@H]1CC[C@@H]2[C@@H](OC(=O)[C@]23CC(c2ccc(F)cc2)=NO3)[C@]2(C)C(=O)C=C[C@@]12O` were 3.6 µM, 13 µM, 27 µM and 1.57.
Taken in the same sequence, the figures for `C[C@H]1CC[C@@H]2[C@@H](OC(=O)[C@]23CN3c2ccccc2)[C@]2(C)C(=O)C=C[C@@]12O` were 87.7 µM, 31.4 µM, 10.6 µM and 1.38.
As to `C[C@H]1CC[C@@H]2[C@@H](OC(=O)[C@]23CC(c2c(Cl)cccc2Cl)=NO3)[C@]2(C)C(=O)C=C[C@@]12O`, the IC50 with SW-620 [1] came out at 43 µM; in the data set with DU-145, 38 µM; in the data set with PC-3 it was 56 µM. This compound also had a lipophilicity (logP) in data set [2] of 2.67.
On the same counts, the results for `C[C@H]1CC[C@@H]2[C@@H](OC(=O)[C@]23CN3c2cccc([N+](=O)[O-])c2)[C@]2(C)C(=O)C=C[C@@]12O` are 61 µM, 30 µM, 10.1 µM and 1.31.
Turning to `COc1cc(C2=NO[C@]3(C2)C(=O)O[C@@H]2[C@H]3CC[C@H](C)[C@]3(O)C=CC(=O)[C@@]23C)ccc1O`, the IC50 in the data set on SW-620 [1] amounted to 88 µM; in the data set on DU-145, 71 µM; in the data set on PC-3 it was 16 µM. Further, the log partition coefficient (logP) in data set [2] is 0.75.
On the same counts, the results for `Cc1ccccc1N1C[C@]12C(=O)O[C@@H]1[C@H]2CC[C@H](C)[C@]2(O)C=CC(=O)[C@@]12C` are 22 µM, 30 µM, 12.5 µM and 1.83.
On the same counts, the results for `C[C@H]1CC[C@@H]2[C@@H](OC(=O)[C@]23CC(c2ccc(N(C)C)cc2)=NO3)[C@]2(C)C(=O)C=C[C@@]12O` are 5.1 µM, 4.5 µM, 6.3 µM and 1.51.
Taken in the same sequence, the figures for `C[C@H]1CC[C@@H]2[C@@H](OC(=O)[C@]23CC(c2ccc([N+](=O)[O-])cc2)=NO3)[C@]2(C)C(=O)C=C[C@@]12O` were 9 µM, 7 µM, 12 µM and 1.37.
In the case of `Cc1cccc(C2=NO[C@]3(C2)C(=O)O[C@@H]2[C@H]3CC[C@H](C)[C@]3(O)C=CC(=O)[C@@]23C)c1`, the IC50 in the data set with SW-620 [1] worked out at 15 µM; in the data set with DU-145, 28 µM; with PC-3, 66.6 µM. The logP in data set [2] amounted to 1.86.
On the same counts, the results for `Cc1ccc(C2=NO[C@]3(C2)C(=O)O[C@@H]2[C@H]3CC[C@H](C)[C@]3(O)C=CC(=O)[C@@]23C)cc1` are 2.5 µM, 14 µM, 14 µM and 1.86.
As to `COc1ccc(C2=NO[C@]3(C2)C(=O)O[C@@H]2[C@H]3CC[C@H](C)[C@]3(O)C=CC(=O)[C@@]23C)cc1`, the IC50 in the data set on SW-620 [1] worked out at 41 µM; with DU-145, 20 µM; with PC-3, 35 µM. The compound also gave a logP in data set [2] of 1.47.
In the case of `CC[C@@]1(O)C(=O)OCc2c1cc1n(c2=O)Cc2cc3ccccc3nc2-1` [CAMPTOTHECIN], the outcome in the data set with SW-620 [3] was Active. Moreover, the Activity in the data set with SW-620 [4] is recorded as 60%.
Regarding `C[C@H]1CC[C@@H]2[C@@H](OC(=O)[C@]23CC(c2ccc(Cl)cc2)=NO3)[C@]2(C)C(=O)C=C[C@@]12O`, the half-maximal inhibitory concentration (IC50) with SW-620 [1] was found to be 51 µM; in the data set on DU-145, 43 µM; in the data set on PC-3, 49 µM. The lipophilicity (logP) in data set [2] was found to be 2.09.
For the compound `C[C@H]1CC[C@@H]2[C@@H](OC(=O)[C@]23CC(c2ccccc2[N+](=O)[O-])=NO3)[C@]2(C)C(=O)C=C[C@@]12O`, the figures for the IC50 in the data set on SW-620 [1], in the data set with DU-145 and in the data set on PC-3 were 40 µM, 34 µM and 37 µM, respectively. Also, the lipophilicity (logP) in data set [2] was found to be 1.37.
`Cc1ccccc1C1=NO[C@]2(C1)C(=O)O[C@@H]1[C@H]2CC[C@H](C)[C@]2(O)C=CC(=O)[C@@]12C`: the half-maximal inhibitory concentration (IC50) in the data set on SW-620 [1] came to 5 µM; in the data set on DU-145, 12 µM; with PC-3 it was 10 µM. In data set [2], this compound displayed a logP of 1.86.
Regarding `C[C@H]1CC[C@@H]2[C@@H](OC(=O)[C@]23CC(c2ccccc2Br)=NO3)[C@]2(C)C(=O)C=C[C@@]12O`, the figures for the IC50 in the data set on SW-620 [1], in the data set with DU-145 and in the data set on PC-3 were 44 µM, 18 µM and 51 µM, respectively. In data set [2], this compound registered a logP of 2.22.
For `C[C@H]1CC[C@@H]2[C@@H](OC(=O)[C@]23CN3c2cccc(Cl)c2)[C@]2(C)C(=O)C=C[C@@]12O`, the concentration for half-maximal inhibition (IC50) with SW-620 [1] was found to be 48.4 µM; with DU-145, 39.5 µM; with PC-3 it was 86.1 µM. In data set [2], this compound displayed a logP of 2.03.
Regarding `C[C@H]1CC[C@@H]2[C@@H](OC(=O)[C@]23CN3c2ccccc2[N+](=O)[O-])[C@]2(C)C(=O)C=C[C@@]12O`, the IC50 in the data set on SW-620 [1] came out at 33 µM; with DU-145, 28 µM; in the data set with PC-3 it was 10 µM. The compound further returned a logP in data set [2] of 1.31.
For the compound `Cc1ccc(C2C[C@@]3(ON2c2ccccc2)C(=O)O[C@@H]2[C@H]3CC[C@H](C)[C@]3(O)C=CC(=O)[C@@]23C)cc1` (mixture of isomers), the logP in data set [2] stood at 3.64.
Still for that read-out and setting: the value for `C[C@H]1CC[C@@H]2[C@@H](OC(=O)[C@]23CC(c2ccc(Cl)cc2)N(c2ccccc2)O3)[C@]2(C)C(=O)C=C[C@@]12O` (mixture of isomers) was 3.87.
On to `COc1ccccc1N1C[C@]12C(=O)O[C@@H]1[C@H]2CC[C@H](C)[C@]2(O)C=CC(=O)[C@@]12C`, for which the IC50 was determined as 47.3 µM in the data set with SW-620 [1], 27 µM in the data set with DU-145 and 52 µM in the data set with PC-3. The compound also gave a lipophilicity (logP) in data set [2] of 1.41.
For the compound `Cc1ccc(N2C[C@]23C(=O)O[C@@H]2[C@H]3CC[C@H](C)[C@]3(O)C=CC(=O)[C@@]23C)cc1`, the half-maximal inhibitory concentration (IC50) with SW-620 [1] worked out at 32 µM; in the data set with DU-145 it was 36 µM; in the data set with PC-3, 25 µM. The same compound displayed a logP in data set [2] of 1.83.
For `C[C@H]1CC[C@@H]2[C@@H](OC(=O)[C@]23CC(c2c(F)c(F)c(F)c(F)c2F)N(c2ccccc2)O3)[C@]2(C)C(=O)C=C[C@@]12O` (mixture of isomers), the lipophilicity (logP) in data set [2] was 3.72.
Same read-out and setting: then `C[C@H]1CC[C@@H]2[C@@H](OC(=O)[C@]23CC(c2cccc(Cl)c2)N(c2ccccc2)O3)[C@]2(C)C(=O)C=C[C@@]12O` (mixture of isomers), with 3.87.
Regarding `COc1ccc(C2=NO[C@]3(C2)C(=O)O[C@@H]2[C@H]3CC[C@H](C)[C@]3(O)C=CC(=O)[C@@]23C)cc1OC`, the IC50 came to 86 µM with SW-620 [1], 84 µM with DU-145 and 25 µM with PC-3. In data set [2], the logP stood at 1.06.
Taken in the same sequence, the figures for `COc1ccc(N2C[C@]23C(=O)O[C@@H]2[C@H]3CC[C@H](C)[C@]3(O)C=CC(=O)[C@@]23C)cc1` were 30 µM, 78 µM, 12 µM and 1.41.
Turning to `C[C@H]1CC[C@@H]2[C@@H](OC(=O)[C@]23CC(c2ccc(O)cc2)=NO3)[C@]2(C)C(=O)C=C[C@@]12O`, the half-maximal inhibitory concentration (IC50) in the data set with SW-620 [1] was found to be 89 µM; in the data set with DU-145, 93 µM; in the data set with PC-3, 20 µM. The compound also gave a logP in data set [2] of 0.932.
On the same counts, the results for `C[C@H]1CC[C@@H]2[C@@H](OC(=O)[C@]23CC(c2cccc([N+](=O)[O-])c2)=NO3)[C@]2(C)C(=O)C=C[C@@]12O` are 49 µM, 51 µM, 55 µM and 1.37.

The IC50 is the concentration needed to halve the response being measured. As a reminder, the logP is the decadic logarithm of the partition coefficient of the neutral form, usually between octanol and water. The low end stands for lower lipophilicity, the high end for higher lipophilicity.
